OX1R antag-1 – antagonists of human orexin 1 receptor (OX1R). O43613. OX1R-expressing cells, FRET antagonist read-out. inhibition, % at 6.6 µM. 330,000 compounds, 1.8% hits; in the data active = inhibition mostly above about 38%, no sharp cut-off; inactive = mostly below about 40%
Target sequence (O43613 whole entry, looked up): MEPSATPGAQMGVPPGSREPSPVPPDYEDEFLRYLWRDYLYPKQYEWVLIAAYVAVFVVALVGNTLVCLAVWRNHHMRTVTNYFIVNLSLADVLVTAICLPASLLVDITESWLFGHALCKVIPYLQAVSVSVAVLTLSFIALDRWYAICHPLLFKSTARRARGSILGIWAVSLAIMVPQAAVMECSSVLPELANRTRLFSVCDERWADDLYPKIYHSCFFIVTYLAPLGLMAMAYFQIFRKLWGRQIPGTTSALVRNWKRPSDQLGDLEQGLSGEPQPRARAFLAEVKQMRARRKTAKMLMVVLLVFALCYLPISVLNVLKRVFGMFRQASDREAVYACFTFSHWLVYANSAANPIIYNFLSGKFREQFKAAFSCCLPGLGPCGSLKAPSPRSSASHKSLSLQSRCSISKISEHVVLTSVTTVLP
TAAR1 ag – human TAAR1 agonism | activation, % at 3 µM | AID 624467 | 360,000 compounds, 0.99% hits | CHO RD-HGA16 TAAR1, Fluo-8 calcium fluorescence; vehicle wells 0%, saturating PEA agonist 100%;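 active = activation above the mean activation of all test compounds in the run plus 3 SD, cut at about 38% in these data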
Target sequence (Q96RJ0 whole entry, looked up): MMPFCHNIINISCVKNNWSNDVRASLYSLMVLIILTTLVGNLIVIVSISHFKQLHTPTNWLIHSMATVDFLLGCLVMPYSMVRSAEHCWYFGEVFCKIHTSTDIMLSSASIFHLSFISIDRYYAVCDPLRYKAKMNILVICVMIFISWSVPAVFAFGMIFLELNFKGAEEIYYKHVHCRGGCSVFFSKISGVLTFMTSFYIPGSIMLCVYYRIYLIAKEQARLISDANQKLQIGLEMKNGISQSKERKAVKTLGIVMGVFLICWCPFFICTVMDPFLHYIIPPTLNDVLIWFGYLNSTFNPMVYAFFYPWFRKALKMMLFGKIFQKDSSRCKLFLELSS
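Repeats: no replicates (n 1) | Material: CHO-derived RD-HGA16 cells with stable Gα16 and human TAAR1 | Technique: Kinetic Fluo-8 calcium fluorescence | Schedule: 17-24 h seeding, 75 min 37 °C dye, 30 min RT | Evaluation: % activation from peak over basal fluorescence ratio, DMSO-to-PEA scaled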
TAAR1 antag – antagonists of human TAAR1; 360,000 compounds, 1.5% hits; inhibition, % at 3 µM; CHO RD-HGA16 TAAR1, Fluo-8 calcium fluorescence, antagonist;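 active = inhibition above a per-plate cutoff, the mean inhibition of test compounds on that plate plus 3 SD, cut at about 49% in these data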
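Test system – hTAAR1-expressing CHO RD-HGA16 cells, Gα16-coupled · Reagent – β-PEA at EC80 concentration, post-compound challenge · Compound dosing – 3 µM, single point · Timing – 140 s kinetic read after compound, 140 s after agonist · Detection – Fluo-8 intracellular calcium dye fluorescence, real-time kinetic reads · Control set – DMSO and EC80 PEA controls · Repeats – n of 1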
OX1R antag-2 – antagonists of human orexin 1 receptor; inhibition, % at 5 µM; 330,000 compounds, 0.43% hits; O43613; AID 434989; CHO/OX1R cells, Fluo-8 calcium fluorescence, orexin A;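 active = inhibition above its plate's threshold, mean inhibition of all tested compounds on the plate plus 3 SD, cut at about 37% in these data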
CHO parental Ca – counter-screen for OX1R antagonists: effect in parental CHO cells. 330,000 compounds, 0.63% hits. inhibition, % at 5.6 µM. parental CHO-K1, ATP-induced calcium, Fluo-8 fluorescence;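 active = inhibition above that plate's mean sample inhibition plus 3 SD, cut at about 26% in these data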
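Assay system: parental CHO cells; Read-out basis: percent inhibition of ATP-evoked calcium rise, normalized to controls; Benchmarks: ATP and no-ATP DMSO wells; Compound dosing: single nominal dose of 5.6 µM per compound; Signal: Fluo-8 calcium dye fluorescence; Also added: ATP as calcium-mobilizing challenge; Repeats: singlicate.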
nonsel antag count – nonselective antagonism, TAAR1 counter-screen; shares compounds with TAAR1 antag; counterscreen cell line, calcium fluorescence, antagonist mode; inhibition, % at 3 µM; 2,400 compounds, 77% hits; in the data active = inhibition above about 22%;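 also: CHO-Ga16 host cells stimulated with ATP at an EC80 level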
TAAR1 antag conf – confirmation of human TAAR1 antagonists. shares compounds with TAAR1 antag. TAAR1-expressing cells, fluorescence antagonist read-out. inhibition, % at 3 µM. 2,400 compounds, 40% hits; in the data active = inhibition above about 49%;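 also: CHO-Ga16 host cells challenged with agonist PEA near its EC80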
Ga16 nonsel ag – nonselective Ga16 agonist in TAAR1 antagonist counter-screen; shares compounds with TAAR1 antag; Ga16-expressing cells, calcium fluorescence, agonist counterscreen; activation, % at 3 µM; 2,400 compounds, 18% hits; AID 651953; in the data active = activation above about 12%
TAAR1 ag counter – counter-screen for human TAAR1 antagonists: TAAR1 agonists; activation, % at 3 µM; 2,400 compounds, 2% hits; hTAAR1 cell line, fluorescence activation, agonist mode; shares compounds with TAAR1 antag; in the data active = activation above about 37%;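 also: CHO cells stably expressing TAAR1 with calcium dye readout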
A number is an active result; – = inactive; · = not tested or not shown. Only some compounds are listed: those with a hit (about 3.9% of all), similar ones and a draw of the others.

SMILES	OX1R antag-1	TAAR1 ag	TAAR1 antag	OX1R antag-2	CHO parental Ca	nonsel antag count	TAAR1 antag conf	Ga16 nonsel ag	TAAR1 ag counter
Cc1sc2ncnc(N3CCC(C(=O)NNC(=O)COc4ccc(Cl)cc4)CC3)c2c1C	·	–	70	·	·	38	–	12	–
COc1ccc2[nH]c(=O)c(CN(c3ccccc3)S(=O)(=O)c3ccccc3)cc2c1	–	–	52	–	–	26	52	–	–
COc1cc(/C=N\NC(=O)c2cccnc2)ccc1OC(=O)c1ccccc1Cl	–	–	54.1	–	–	27.9	–	15.7	–
Cc1cccc(-c2cc(C(=O)Nc3cccnc3)c3ccccc3n2)c1	–	–	58	–	–	–	–	–	–
O=C(CSc1ccc(Cl)cc1)N1CCN(c2c(Cl)cccc2[N+](=O)[O-])CC1	–	–	65	–	–	25	–	–	–
CC(=O)n1cc([C@@H]2C=C(C(=O)N3CCN(Cc4ccccc4)CC3)O[C@H](OCc3ccc(CO)cc3)C2)c2ccccc21	–	–	52	–	–	–	–	–	–
CCOC(=O)c1ccc(NC(=O)Cn2ncc(Cl)c(Cl)c2=O)cc1	–	–	–	–	–	·	·	·	·
COc1ccccc1CN(Cc1nc2ccccc2c(=O)[nH]1)S(=O)(=O)c1ccc(C)cc1	–	–	53	–	–	–	–	–	–
COc1ccc(-c2cc(C(=O)N(C)Cc3ccccc3F)c3ccccc3n2)cc1OC	–	–	77.9	–	–	28.3	–	–	–
Cc1nc2[nH]c(=S)n(C)c(=O)c2nc1C	–	–	–	–	–	·	·	·	·
Cc1ccc(OCC(=O)Nc2sc3c(c2C#N)CCC3)cc1	–	–	51	–	–	–	–	–	–
O=C(N/N=C/c1ccccc1[N+](=O)[O-])c1cccs1	–	–	–	–	–	·	·	·	·
Cc1ccc(NC2=C/C(=N/S(=O)(=O)c3cccs3)c3ccccc3C2=O)cc1C	–	–	–	–	–	·	·	·	·
C=CCNc1cccc2c1S(=O)(=O)N[C@@H](Cc1ccccc1)CO2	·	–	–	·	·	·	·	·	·
NC(=O)C1CCN(c2ncnc3c2c(-c2ccccc2)cn3-c2ccccc2)CC1	–	–	64	–	–	25	–	–	–
COc1ccc(C(=O)C2CCCN(C(=O)c3csc(SC)n3)C2)cc1F (stereo unspecified)	·	–	–	·	·	·	·	·	·
COc1ccc([C@H]2C[C@H](O)[C@@H](n3cc(-c4ccc(F)cc4)nn3)CN2C(=O)C2CCCCC2)cc1	·	–	–	·	·	·	·	·	·
COc1ccc(NC(=O)COc2ccccc2C(N)=O)cc1S(=O)(=O)N1CCCCC1	·	–	–	·	·	·	·	·	·
CCOc1cc2c(cc1OC)C(c1cccc([N+](=O)[O-])c1)NCC2 (stereo unspecified)	–	–	105.7	–	–	–	–	–	–
COc1ccc2[nH]c(=O)c(CN(c3ccccc3OC)S(=O)(=O)c3ccccc3)cc2c1	–	–	74	–	–	33	49	–	–
CC1(C(=O)NCc2ccccc2)CN(S(C)(=O)=O)CC(=O)N1Cc1cccs1 (stereo unspecified)	·	–	–	·	·	·	·	·	·
O=C(NCCO)c1cccc(Nc2nc(-c3ccccc3)c3cc(Cl)ccc3n2)c1	–	–	48.9	–	–	30.5	–	–	–
O=C(CCCN1C(=O)c2cccc3cccc(c23)C1=O)NCc1cccs1	–	–	–	–	–	·	·	·	·
O=C(c1[nH]c(C(F)(F)F)nc1-c1ccccc1)N1CCCCC1	·	–	–	·	·	·	·	·	·
COC1C(O)CCC2(CO2)C1C1(C)OC1CC=C(C)C (stereo unspecified)	·	–	–	·	·	·	·	·	·
SMILES	OX1R antag-1	TAAR1 ag	TAAR1 antag	OX1R antag-2	CHO parental Ca	nonsel antag count	TAAR1 antag conf	Ga16 nonsel ag	TAAR1 ag counter
COc1cccc(CN(C)C(=O)c2cc(-c3cccs3)nc3ccccc23)c1	–	–	76.1	–	–	35.3	58.3	–	–
COc1ccccc1CCNC(=O)c1c(N)[nH]c(C(=O)c2ccccc2)c1-c1ccc(Br)cc1	·	–	–	·	·	·	·	·	·
O=S1(=O)N[C@@H](Cc2ccccc2)COc2cccc(N3CCN(Cc4ccccc4F)CC3)c21	·	–	71	·	·	35	50	–	–
COc1ccccc1OCCn1cc(C(=O)c2ccco2)c2ccccc21	–	–	–	–	–	·	·	·	·
Cc1cccc2sc(NNC(=O)c3cc(-c4cccs4)nc4ccccc34)nc12	–	–	68.0	–	–	51.0	54.2	15.4	–
CCOCCOC(=O)c1[nH]c2c(c1C)C(=O)CC(c1ccc(OC)c(OC)c1)C2 (stereo unspecified)	–	–	–	–	–	·	·	·	·
CCN(CC(=O)Nc1ccc(NC(C)=O)cc1)C(=O)c1ccc(Sc2nncn2C)c([N+](=O)[O-])c1	·	–	–	·	·	·	·	·	·
COc1cccc(OCCn2cc(C(=O)c3ccco3)c3ccccc32)c1	–	–	70.3	46.1	–	22.5	–	–	–
Cc1ccc(N=C2S/C(=C\c3cn(CC(=O)O)c4ccccc34)C(=O)N2C)cc1	–	–	–	–	–	·	·	·	·
CN[C@H]1C[C@H]2c3cc(N4CCN(C)CC4)ccc3CCN2C(=O)[C@H]1[C@H](C)O	·	–	–	·	·	·	·	·	·
O=C(C1=C[C@H](c2coc3ccccc3c2=O)C[C@H](OCc2ccc(CO)cc2)O1)N1CCN(Cc2ccc3c(c2)OCO3)CC1	–	–	49	–	–	–	–	–	–
COc1cc(-c2cc3nc4ccccc4n3c(N)c2C#N)cc(OC)c1OC	–	–	90	–	–	34	53	–	–
COc1ccc(CNC(=O)COc2cc3c(c4oc(=O)cc(C)c24)CCC(C)(C)O3)cc1	–	–	61.6	–	–	29.2	–	–	–
Fc1ccc2nc(-c3ccc(CN4CCC(c5nc6ccccc6[nH]5)CC4)cc3)c(-c3ccccc3)nc2c1	·	–	54	·	·	47	55	21	–
CC(=O)c1ccc(O)c(CC=C(C)C)c1	–	–	–	–	–	·	·	·	·
CCNC(=O)C1(C)CCN(C(=O)c2ccc(-c3ccccc3)cc2)C1 (stereo unspecified)	·	–	–	·	·	·	·	·	·
COc1cccc(-c2csc(N3CCN(C(=S)NCC(C)C)CC3)n2)c1	–	–	64.5	–	–	41.7	–	–	–
Cc1ccc(NC(=O)CCl)cc1S(=O)(=O)N1CCCCCC1	–	–	–	–	–	·	·	·	·

High-throughput results: PubChem, The Scripps Research Institute Molecular Screening Center
